From ChEMBL document CHEMBL6071151, “Discovery of Inhibitors Targeting Protein-Protein Interaction between Bacterial RNA Polymerase and NusG as Novel Antimicrobials” (J Med Chem, 2024)

Experiments:
Format in all cases: functional
Enterobacter cloacae = assay: Antimicrobial activity against Enterobacter cloacae ATCC 13047 assessed as reduction in microbial growth measured after 20 hrs by CLSI based broth microdilution method
Procedure, shortened: (§1)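 Broth microdilution per CLSI in cation-adjusted Mueller-Hinton broth. Two-fold serial dilutions from 256 to 0.25 μg/mL, inoculum about 5 × 10⁵ CFU/mL. Read after 20 h at 37 °C. MIC is the lowest concentration with no visible growth. Run in duplicate.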

Staphylococcus aureus [1] = assay: Antimicrobial activity against Staphylococcus aureus ATCC 29213 assessed as reduction in microbial growth measured after 20 hrs by CLSI based broth microdilution method; procedure, shortened: as §1
Acinetobacter baumannii = assay: Antimicrobial activity against Acinetobacter baumannii ATCC 19606 assessed as reduction in microbial growth measured after 20 hrs by CLSI based broth microdilution method; procedure, shortened: as §1
Streptococcus pneumoniae = assay: Antimicrobial activity against Streptococcus pneumoniae ATCC 49619 assessed as reduction in microbial growth measured after 20 hrs by CLSI based broth microdilution method
Pseudomonas aeruginosa = assay: Antimicrobial activity against Pseudomonas aeruginosa ATCC 27853 assessed as reduction in microbial growth measured after 20 hrs by CLSI based broth microdilution method; procedure, shortened: as §1
Enterococcus faecalis = assay: Antimicrobial activity against Enterococcus faecalis ATCC 19433 assessed as reduction in microbial growth measured after 20 hrs by CLSI based broth microdilution method; procedure, shortened: as §1
Klebsiella pneumoniae = assay: Antimicrobial activity against Klebsiella pneumoniae ATCC 700603 assessed as reduction in microbial growth measured after 20 hrs by CLSI based broth microdilution method; procedure, shortened: as §1
Escherichia coli = assay: Antimicrobial activity against Escherichia coli ATCC 25922 assessed as reduction in microbial growth measured after 20 hrs by CLSI based broth microdilution method; procedure, shortened: as §1
Staphylococcus aureus [2] = assay: Antimicrobial activity against Staphylococcus aureus ATCC 25923 assessed as reduction in microbial growth measured after 20 hrs by CLSI based broth microdilution method; procedure, shortened: as §1

MIC (Enterobacter cloacae) [µg/mL] | MIC (Staphylococcus aureus [1]) [µg/mL] | MIC (Acinetobacter baumannii) [µg/mL] | MIC (Streptococcus pneumoniae) [µg/mL] | MIC (Pseudomonas aeruginosa) [µg/mL] | MIC (Enterococcus faecalis) [µg/mL] | MIC (Klebsiella pneumoniae) [µg/mL] | MIC (Escherichia coli) [µg/mL] | MIC (Staphylococcus aureus [2]) [µg/mL] | SMILES
> 256 | 32 | 64 | 16 | > 256 | 64 | > 256 | 64 | 64 | OC(CNCCNc1ccc(C(F)(F)F)cn1)COc1ccc(C(F)(F)F)cc1 (stereo not drawn)
128 | 8 | 32 | 4 | > 256 | 8 | > 256 | 16 | 16 | OC(CNCCSc1ccccc1C(F)(F)F)COc1ccc(C(F)(F)F)cc1 (stereo not drawn)
128 | 128 | > 256 | 32 | > 256 | 128 | > 256 | > 256 | 128 | O=[N+]([O-])c1ccccc1NCCNCC(O)COc1ccc(C(F)(F)F)cc1 (stereo not drawn)
> 256 | > 256 | > 256 | 256 | > 256 | > 256 | > 256 | > 256 | > 256 | COc1ccc(OCC(O)CNCCNc2nccc(C(F)(F)F)n2)cc1 (stereo not drawn)
> 256 | 128 | > 256 | 128 | > 256 | 256 | > 256 | > 256 | 256 | O=[N+]([O-])c1ccc(OCC(O)CNCCNc2nccc(C(F)(F)F)n2)cc1 (stereo not drawn)
> 256 | 128 | > 256 | 128 | > 256 | > 256 | > 256 | > 256 | > 256 | OC(CNCCNc1ccccc1C(F)(F)F)COCc1ccccc1C(F)(F)F (stereo not drawn)
128 | 64 | 128 | 64 | > 256 | 128 | 256 | 128 | 128 | O=[N+]([O-])c1ccc(NCCNCC(O)COCc2ccc(C(F)(F)F)cc2)nc1 (stereo not drawn)
128 | 64 | 64 | 32 | > 256 | 64 | > 256 | 64 | 64 | O=S(=O)(NCCNCC(O)COc1ccc(C(F)(F)F)cc1)c1ccccc1C(F)(F)F (stereo not drawn)
> 256 | 256 | > 256 | 128 | > 256 | > 256 | > 256 | > 256 | > 256 | OC(CNCCNc1nccc(C(F)(F)F)n1)COc1ccc(F)cc1 (stereo not drawn)
32 | 32 | 32 | 16 | > 256 | 16 | > 256 | 32 | 32 | OC(CNCCNc1ccccc1C(F)(F)F)COc1cccc(C(F)(F)F)c1 (stereo not drawn)
> 256 | > 256 | > 256 | 256 | > 256 | > 256 | > 256 | > 256 | > 256 | COC(=O)c1ccc(OCC(O)CNCCNc2nccc(C(F)(F)F)n2)cc1 (stereo not drawn)
> 256 | > 256 | > 256 | > 256 | > 256 | > 256 | > 256 | > 256 | > 256 | OC(CNCCNc1ccc(-c2ccccc2)cc1)COc1ccc(C(F)(F)F)cc1 (stereo not drawn)
> 256 | 128 | > 256 | 128 | > 256 | > 256 | > 256 | > 256 | > 256 | N#Cc1ccc(OCC(O)CNCCNc2ccccc2C(F)(F)F)cc1 (stereo not drawn)
128 | 64 | 64 | 32 | > 256 | 64 | > 256 | 64 | 64 | OC(CNCCNc1ccccc1C(F)(F)F)COCc1ccc(C(F)(F)F)cc1 (stereo not drawn)
> 256 | 256 | > 256 | 128 | > 256 | > 256 | > 256 | > 256 | 256 | O=[N+]([O-])c1ccc(OCC(O)CNCCNc2ncc(C(F)(F)F)cn2)cc1 (stereo not drawn)
256 | 128 | > 256 | 64 | > 256 | 128 | > 256 | > 256 | 128 | O=[N+]([O-])c1ccc(OCC(O)CNCCNc2cc(C(F)(F)F)ccn2)cc1 (stereo not drawn)
256 | 64 | 256 | 32 | > 256 | 128 | > 256 | 256 | 128 | O=[N+]([O-])c1ccc(OCC(O)CNCCNc2cccc(C(F)(F)F)n2)cc1 (stereo not drawn)
128 | 32 | 128 | 64 | > 256 | 128 | > 256 | 128 | 32 | O=[N+]([O-])c1ccc(OCC(O)CNCCNc2ccc(C(F)(F)F)cn2)cc1 (stereo not drawn)
128 | 128 | 128 | 64 | > 256 | 128 | > 256 | 16 | 128 | N#Cc1ccccc1NCCNCC(O)COc1ccc(C(F)(F)F)cc1 (stereo not drawn)
128 | 64 | 128 | 64 | > 256 | 128 | > 256 | 128 | 64 | OC(CNCCNc1ccc(C(F)(F)F)cn1)COCc1ccccc1C(F)(F)F (stereo not drawn)
> 256 | 128 | > 256 | 128 | > 256 | > 256 | > 256 | > 256 | > 256 | OC(CNCCNc1ccccc1C(F)(F)F)COCc1cccc(C(F)(F)F)c1.OC(CNCCNc1ccccc1C(F)(F)F)COCc1cccc(C(F)(F)F)c1 (stereo not drawn)
64 | 32 | 64 | 32 | > 256 | 32 | > 256 | 64 | 64 | OC(CNCCNc1ccccc1C(F)(F)F)COc1ccccc1C(F)(F)F (stereo not drawn)
